Measured values from ChEMBL document CHEMBL4811275, “Iodinated 1,2-diacylhydrazines, benzohydrazide-hydrazones and their analogues as dual antimicrobial and cytotoxic agents” (Bioorg Med Chem, 2021).
Converted amounts (≈) assume the structure as drawn.

Experiments:
[1] = tested on: Trichophyton interdigitale; test: Antifungal activity against Trichophyton interdigitale ATCC 9533 assessed as reduction in fungal growth incubated for 120 hrs by broth microdilution method; assay type: functional
Outline: (§1)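 Broth microdilution per EUCAST (yeasts and moulds), modified: twofold dilutions from DMSO (final ≤1% v/v) in RPMI-1640 with L-glutamine, 2% glucose, MOPS-buffered pH 7.0; scale from 0.49 µM. Static, dark, humidified, 35 ± 2 °C for 24 and 48 h (Trichophyton interdigitale 72 and 120 h). MIC = complete visible inhibition by eye; duplicates within one dilution step.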

Enterococcus faecalis [2] = test: Antibacterial activity against Enterococcus faecalis ATCC 29212 assessed as reduction in bacterial growth incubated for 24 hrs by broth microdilution method; assay type: functional
Outline: (§2)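 Cation-adjusted Mueller-Hinton broth microdilution per EUCAST, modified; compounds from DMSO stocks, final DMSO ≤1% v/v; scale starting from 0.49 µM. Static incubation at 35 ± 2 °C, dark, humidified, read at 24 and 48 h. MIC = lowest concentration with no visible growth by eye; duplicates, parallel readings within one dilution step; growth and medium/DMSO controls included.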

[3] = tested on: Staphylococcus epidermidis; test: Antibacterial activity against Staphylococcus epidermidis ATCC 12228 assessed as reduction in bacterial growth incubated for 24 hrs by broth microdilution method; assay type: functional; outline: as §2
[4] = tested on: Staphylococcus epidermidis; test: Antibacterial activity against Staphylococcus epidermidis ATCC 12228 assessed as reduction in bacterial growth incubated for 48 hrs by broth microdilution method; assay type: functional; outline: as §2
[5] = tested on: Trichophyton interdigitale; test: Antifungal activity against Trichophyton interdigitale ATCC 9533 assessed as reduction in fungal growth incubated for 72 hrs by broth microdilution method; assay type: functional; outline: as §1
Escherichia coli [6] = test: Antibacterial activity against Escherichia coli ATCC 25922 assessed as reduction in bacterial growth incubated for 48 hrs by broth microdilution method; assay type: functional; outline: as §2
Staphylococcus aureus [7] = test: Antibacterial activity against methicillin-resistant Staphylococcus aureus ATCC 43300 assessed as reduction in bacterial growth incubated for 24 hrs by broth microdilution method; assay type: functional
Outline: (§3)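 EUCAST-based broth microdilution in cation-adjusted Mueller-Hinton broth. DMSO stocks, final DMSO ≤1% v/v, concentration scale starting from 0.49 µM. Static incubation at 35 ± 2 °C, dark and humidified. Run in duplicate, accepted only if parallel MICs differ by at most one dilution step. MIC is the lowest concentration with no visible growth by naked eye.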

Lichtheimia corymbifera [8] = test: Antifungal activity against Lichtheimia corymbifera CCM 8077 assessed as reduction in fungal growth incubated for 24 hrs by broth microdilution method; assay type: functional; outline: as §1
Escherichia coli [9] = test: Antibacterial activity against Escherichia coli ATCC 25922 assessed as reduction in bacterial growth incubated for 24 hrs by broth microdilution method; assay type: functional; outline: as §2
Staphylococcus aureus [10] = test: Antibacterial activity against methicillin-resistant Staphylococcus aureus ATCC 43300 assessed as reduction in bacterial growth incubated for 48 hrs by broth microdilution method; assay type: functional; outline: as §3
Lichtheimia corymbifera [11] = test: Antifungal activity against Lichtheimia corymbifera CCM 8077 assessed as reduction in fungal growth incubated for 48 hrs by broth microdilution method; assay type: functional; outline: as §1
Candida parapsilosis [12] = test: Antifungal activity against Candida parapsilosis ATCC 22019 assessed as reduction in fungal growth incubated for 48 hrs by broth microdilution method; assay type: functional; settings: Lodderomyces parapsilosis; outline: as §1
Staphylococcus aureus [13] = test: Antibacterial activity against Staphylococcus aureus ATCC 29213 assessed as reduction in bacterial growth incubated for 48 hrs by broth microdilution method; assay type: functional; outline: as §2
Candida albicans [14] = test: Antifungal activity against Candida albicans ATCC 24443 assessed as reduction in fungal growth incubated for 48 hrs by broth microdilution method; assay type: functional; outline: as §1
Staphylococcus aureus [15] = test: Antibacterial activity against Staphylococcus aureus ATCC 29213 assessed as reduction in bacterial growth incubated for 24 hrs by broth microdilution method; assay type: functional; outline: as §2
Pichia kudriavzevii [16] = test: Antifungal activity against Candida krusei ATCC 6258 assessed as reduction in fungal growth incubated for 24 hrs by broth microdilution method; assay type: functional; outline: as §1
Candida parapsilosis [17] = test: Antifungal activity against Candida parapsilosis ATCC 22019 assessed as reduction in fungal growth incubated for 24 hrs by broth microdilution method; assay type: functional; settings: Lodderomyces parapsilosis; outline: as §1
HepG2 [18] = test: Cytotoxicity against human HepG2 cells assessed as reduction in cell viability incubated for 24 hrs by cell-titer 96 aqueous one solution cell proliferation assay; assay type: functional, cell-based; settings: HepG2, 24 h
Enterococcus faecalis [19] = test: Antibacterial activity against Enterococcus faecalis ATCC 29212 assessed as reduction in bacterial growth incubated for 48 hrs by broth microdilution method; assay type: functional; outline: as §2
Pichia kudriavzevii [20] = test: Antifungal activity against Candida krusei ATCC 6258 assessed as reduction in fungal growth incubated for 48 hrs by broth microdilution method; assay type: functional; outline: as §1
Candida albicans [21] = test: Antifungal activity against Candida albicans ATCC 24443 assessed as reduction in fungal growth incubated for 24 hrs by broth microdilution method; assay type: functional; outline: as §1
HepG2 [22] = test: Antiproliferative activity against human HepG2 cells assessed as increase in caspase 3/7 level at 100 uM incubated for 24 hrs by Caspase-glo reagent based microplate reader analysis relative to control; assay type: functional
Outline: (§4)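 HepG2 cells seeded at 15 000/well, compounds diluted in complete MEM, 24 h at 37 °C, 5% CO2; untreated vehicle controls. Caspase-Glo 3/7 reagent added, shaken 350 rpm at room temperature 60 min in dark, luminescence read. Expressed as fold of untreated control; triplicate wells, mean ± SD with n = 6.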

HepG2 [23] = test: Antiproliferative activity against human HepG2 cells assessed as increase in caspase 3/7 level at 1 uM incubated for 24 hrs by Caspase-glo reagent based microplate reader analysis relative to control; assay type: functional; outline: as §4
HK-2 = test: Cytotoxicity against human HK-2 cells assessed as reduction in cell viability incubated for 24 hrs by cell-titer 96 aqueous one solution cell proliferation assay; assay type: cell-based; settings: HK-2, 24 h
[24] = Therapeutic index, ratio of IC50 for cytotoxicity against human HepG2 cells to MIC for antifungal activity against Candida albicans ATCC 24443

Work on `Oc1c(I)cc(I)cc1CNNC(O)c1ccc(F)cc1` (stereo unspecified) yielded an MIC [1] of 62.5 µM (≈ 32.1 µg/mL), an MIC (Enterococcus faecalis [2]) of 15.6 µM (≈ 8.03 µg/mL) and an MIC [3] of 7.81 µM (≈ 4.01 µg/mL). For the same compound, the MIC [4] was 7.81 µM (≈ 4.01 µg/mL), the MIC [5] was 62.5 µM (≈ 32.1 µg/mL) and the MIC (Escherichia coli [6]) was greater than 500 µM. For the same compound, the MIC (Staphylococcus aureus [7]) was 31.2 µM (≈ 16.1 µg/mL), the MIC (Lichtheimia corymbifera [8]) was greater than 500 µM and the MIC (Escherichia coli [9]) was greater than 500 µM. The MIC (Staphylococcus aureus [10]) was 62.5 µM (≈ 32.1 µg/mL), the MIC (Lichtheimia corymbifera [11]) was greater than 500 µM and the MIC (Candida parapsilosis [12]) was greater than 500 µM. It also gave an MIC (Staphylococcus aureus [13]) of 15.6 µM (≈ 8.03 µg/mL), an MIC (Candida albicans [14]) greater than 500 µM and an MIC (Staphylococcus aureus [15]) of 15.6 µM (≈ 8.03 µg/mL). The MIC (Pichia kudriavzevii [16]) was greater than 500 µM, the MIC (Candida parapsilosis [17]) was greater than 500 µM and the IC50 (HepG2 [18]) was 41.9 µM. For the same compound, the MIC (Enterococcus faecalis [19]) was 15.6 µM (≈ 8.03 µg/mL), the MIC (Pichia kudriavzevii [20]) was greater than 500 µM and the MIC (Candida albicans [21]) was greater than 500 µM.
In the case of `O=C(N/N=C/c1cc(I)cc(I)c1O)c1ccc(F)cc1`, the MIC [1] is reported as 62.5 µM (≈ 31.9 µg/mL), the MIC (Enterococcus faecalis [2]) is reported as 31.2 µM (≈ 15.9 µg/mL) and the MIC [3] is reported as 31.2 µM (≈ 15.9 µg/mL). It also gave an MIC [4] of 31.2 µM (≈ 15.9 µg/mL), an MIC [5] of 15.6 µM (≈ 7.97 µg/mL) and an MIC (Escherichia coli [6]) greater than 500 µM. The MIC (Staphylococcus aureus [7]) was 15.6 µM (≈ 7.97 µg/mL), the MIC (Lichtheimia corymbifera [8]) was 125 µM (≈ 63.8 µg/mL) and the MIC (Escherichia coli [9]) was greater than 500 µM. It also gave an MIC (Staphylococcus aureus [10]) of 31.2 µM (≈ 15.9 µg/mL), an MIC (Lichtheimia corymbifera [11]) of 125 µM (≈ 63.8 µg/mL) and an MIC (Candida parapsilosis [12]) of 125 µM (≈ 63.8 µg/mL). It also gave a fold change (FC) (HepG2 [22]) of 1.33, an MIC (Staphylococcus aureus [13]) of 31.2 µM (≈ 15.9 µg/mL) and an MIC (Candida albicans [14]) of 125 µM (≈ 63.8 µg/mL). The “fold change (FC)” value (HepG2 [23]) was 1.36, the MIC (Staphylococcus aureus [15]) was 15.6 µM (≈ 7.97 µg/mL) and the MIC (Pichia kudriavzevii [16]) was 125 µM (≈ 63.8 µg/mL). The MIC (Candida parapsilosis [17]) was 62.5 µM (≈ 31.9 µg/mL), the IC50 (HepG2 [18]) was 12.1 µM and the MIC (Enterococcus faecalis [19]) was 62.5 µM (≈ 31.9 µg/mL). The MIC (Pichia kudriavzevii [20]) was 125 µM (≈ 63.8 µg/mL), the IC50 (HK-2) was 55.6 µM and the MIC (Candida albicans [21]) was 62.5 µM (≈ 31.9 µg/mL).
In the case of `O=C(N/N=C/c1cc(I)cc(I)c1O)c1ccc([N+](=O)[O-])cc1`, the MIC [1] is reported as 15.6 µM (≈ 8.39 µg/mL), the MIC (Enterococcus faecalis [2]) is reported as 62.5 µM (≈ 33.6 µg/mL) and the MIC [3] is reported as 31.2 µM (≈ 16.8 µg/mL). The MIC [4] was 62.5 µM (≈ 33.6 µg/mL), the MIC [5] was 3.9 µM (≈ 2.09 µg/mL) and the MIC (Escherichia coli [6]) was greater than 125 µM. The MIC (Staphylococcus aureus [7]) was 31.2 µM (≈ 16.8 µg/mL), the MIC (Lichtheimia corymbifera [8]) was 31.2 µM (≈ 16.8 µg/mL) and the MIC (Escherichia coli [9]) was greater than 125 µM. For the same compound, the MIC (Staphylococcus aureus [10]) was 62.5 µM (≈ 33.6 µg/mL), the MIC (Lichtheimia corymbifera [11]) was 62.5 µM (≈ 33.6 µg/mL) and the MIC (Candida parapsilosis [12]) was greater than 125 µM. It also gave an MIC (Staphylococcus aureus [13]) of 62.5 µM (≈ 33.6 µg/mL), an MIC (Candida albicans [14]) of 7.81 µM (≈ 4.19 µg/mL) and an MIC (Staphylococcus aureus [15]) of 31.2 µM (≈ 16.8 µg/mL). For the same compound, the MIC (Pichia kudriavzevii [16]) was 62.5 µM (≈ 33.6 µg/mL), the Ratio [24] was 13.1 and the MIC (Candida parapsilosis [17]) was greater than 125 µM. The IC50 (HepG2 [18]) was 24.7 µM, the MIC (Enterococcus faecalis [19]) was 125 µM (≈ 67.1 µg/mL) and the MIC (Pichia kudriavzevii [20]) was greater than 125 µM. It also gave an IC50 (HK-2) of 26.8 µM and an MIC (Candida albicans [21]) of 1.95 µM (≈ 1.05 µg/mL).
Work on `O=C(N/N=C/c1cc(I)cc(I)c1O)c1ccc(C(F)(F)F)cc1` yielded an MIC (Enterococcus faecalis [2]) of 31.2 µM (≈ 17.5 µg/mL), an MIC [3] of 31.2 µM (≈ 17.5 µg/mL) and an MIC [4] of 31.2 µM (≈ 17.5 µg/mL). The MIC (Escherichia coli [6]) was greater than 250 µM, the MIC (Staphylococcus aureus [7]) was 31.2 µM (≈ 17.5 µg/mL) and the MIC (Escherichia coli [9]) was greater than 250 µM. For the same compound, the MIC (Staphylococcus aureus [10]) was 31.2 µM (≈ 17.5 µg/mL), the fold change (FC) (HepG2 [22]) was 1.37 and the MIC (Staphylococcus aureus [13]) was 31.2 µM (≈ 17.5 µg/mL). For the same compound, the MIC (Staphylococcus aureus [15]) was 31.2 µM (≈ 17.5 µg/mL), the IC50 (HepG2 [18]) was 11.7 µM and the MIC (Enterococcus faecalis [19]) was 31.2 µM (≈ 17.5 µg/mL). For the same compound, the IC50 (HK-2) was 49.9 µM.
